Data reported in ChEMBL document CHEMBL1124891, “Azulene derivatives: new non-prostanoid thromboxane A2 receptor antagonists” (J Med Chem, 1990).
pIC50: −log10 of the molar value.

Tests used:
Assay type in all cases: functional
[1] = species on record: Oryctolagus cuniculus; test: Tested for the concentration that cause 50% inhibition of the maximum aggregation with rabbit platelet-rich plasma induced by 2.5 x 10 E -6 M of U-46619
In short: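 Rabbit blood drawn from carotid artery into 3.18% trisodium citrate (1/10 volume). PRP from 300 g spin for 15 min; PPP from 1000g spin for 20 min, used as 100% transmission reference. PRP warmed 2 min at 37 °C, compound or vehicle added, 2 min later 2.5×10^-6 M U-46619. Turbidimetric (Born) aggregometry; IC50 as 50% inhibition of maximum aggregation.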

[2] = species on record: Oryctolagus cuniculus; test: Tested for the concentration that causes 50% relaxation when contraction in rabbit aorta was induced by 3 x 10 E -8 M of U-46619.
In short: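 Rabbit thoracic aorta strips held at 37 °C in oxygenated (95% O2/5% CO2) bicarbonate salt solution with dextrose, resting tension 1.5 g, equilibrated 1 h. Isometric tension recorded via force transducer. Once contraction to 3×10^-8 M U-46619 plateaued, compound added cumulatively. Concentration giving 50% relaxation of maximal U-46619-induced tension change obtained by regression of concentration–relaxation curve.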

[3] = Selectivity index is the […] between the IC50 values in the aggregation and contraction assays
In short: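 Index for τ-receptor computed as […] between IC50 in rabbit PRP aggregation (2.5×10^-6 M U-46619) and IC50 for relaxing rabbit aorta contracted by 3×10^-8 M U-46619.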

Compound: COc1ccc(S(=O)(=O)NCCCCc2cc(C(=O)O)c3ccc(C(C)C)ccc2-3)cc1
- pIC50 [1]: < 4.00
- pIC50 [2]: 6.37
- Selectivity index [3]: > 233

Compound: CC(C)c1ccc2c(CCCNS(=O)(=O)c3ccccc3)cc(C(=O)O)c-2cc1
- pIC50 [1]: < 4.00
- pIC50 [2]: 4.85
- Selectivity index [3]: > 7

Compound: CC(C)c1ccc2c(CCCCNS(=O)(=O)c3ccccc3)cc(S(=O)(=O)O)c-2cc1
- pIC50 [1]: < 4.00
- pIC50 [2]: 5.96
- Selectivity index [3]: > 91

Compound: O=C(O)COc1ccc(CCNS(=O)(=O)c2ccccc2)cc1 [SULOTROBAN]
- pIC50 [1]: 5.15
- pIC50 [2]: 5.89
- Selectivity index [3]: 5

Compound: CC(C)c1ccc2c(CCCCCNS(=O)(=O)c3ccccc3)cc(C(=O)O)c-2cc1
- pIC50 [1]: < 4.00
- pIC50 [2]: 5.47
- Selectivity index [3]: > 29

Compound: CC(C)c1ccc2c(CCCCNS(=O)(=O)c3ccccc3)cc(CC(=O)O)c-2cc1
- pIC50 [1]: < 4.00
- pIC50 [2]: 5.52
- Selectivity index [3]: > 33

Compound: COc1ccc(S(=O)(=O)NCCCCc2cc(S(=O)(=O)O)c3ccc(C(C)C)ccc2-3)cc1
- pIC50 [1]: 4.19
- pIC50 [2]: 7.01
- Selectivity index [3]: 660

Compound: CC(C)c1ccc2c(CCNS(=O)(=O)c3ccccc3)cc(C(=O)O)c-2cc1
- pIC50 [1]: < 4.00
- pIC50 [2]: 4.85
- Selectivity index [3]: > 7

Compound: CC(C)c1ccc2c(/C=C/C(=O)O)cc(CCCCNS(=O)(=O)c3ccccc3)c-2cc1
- pIC50 [1]: < 4.00
- pIC50 [2]: 4.80
- Selectivity index [3]: > 6

Compound: CC(C)c1ccc2c(CCCCNS(=O)(=O)c3ccc(Cl)cc3)cc(C(=O)O)c-2cc1
- pIC50 [1]: < 4.00
- pIC50 [2]: 6.82
- Selectivity index [3]: > 667

Compound: CC(C)c1ccc2c(CCCCNS(=O)(=O)c3ccc(Cl)cc3)cc(S(=O)(=O)O)c-2cc1
- pIC50 [1]: 5.06
- pIC50 [2]: 7.64
- Selectivity index [3]: 378

Compound: CC(C)c1ccc2c(CCCCNS(=O)(=O)c3ccccc3)cc(C(=O)O)c-2cc1
- pIC50 [1]: < 4.00
- pIC50 [2]: 5.80
- Selectivity index [3]: > 63
